In ChEMBL document CHEMBL4359882, “Synthesis, molecular docking, and QSAR study of bis-sulfonamide derivatives as potential aromatase inhibitors” (Bioorg Med Chem, 2019):

How the values were obtained:
Aromatase = target: T1, Aromatase (Homo sapiens, UniProt P11511); test: Inhibition of recombinant human aromatase expressed in baculovirus infected insect cells using O-benzyl fluorescein benzyl ester as substrate in presence of NADPH generating system by fluorescence based analysis
T1 sequence (P11511 whole entry): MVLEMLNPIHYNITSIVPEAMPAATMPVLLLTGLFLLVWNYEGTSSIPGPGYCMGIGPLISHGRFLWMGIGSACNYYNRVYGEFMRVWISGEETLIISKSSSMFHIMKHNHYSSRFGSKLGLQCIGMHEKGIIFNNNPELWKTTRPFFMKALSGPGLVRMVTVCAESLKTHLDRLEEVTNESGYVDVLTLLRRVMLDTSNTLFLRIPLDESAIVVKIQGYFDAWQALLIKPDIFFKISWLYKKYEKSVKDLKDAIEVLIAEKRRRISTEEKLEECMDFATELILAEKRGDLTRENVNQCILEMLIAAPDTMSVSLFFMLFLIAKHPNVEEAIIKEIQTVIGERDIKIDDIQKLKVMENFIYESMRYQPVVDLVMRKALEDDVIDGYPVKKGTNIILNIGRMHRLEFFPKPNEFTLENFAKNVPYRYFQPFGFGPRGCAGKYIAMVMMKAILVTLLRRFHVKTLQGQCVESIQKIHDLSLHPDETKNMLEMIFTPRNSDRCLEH

T47D = test: Cytotoxicity against human T47D cells assessed as reduction in cell growth measured after 48 hrs by MTT assay; type: functional, cell-based
Outline: (§1)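 T47-D cells kept in RPMI-1640 with 2 mM L-glutamine, insulin, 4.5 g/L glucose and 10% FBS. MRC-5 cells kept in DMEM with 10% FBS. Cells seeded at 10,000-20,000 per well and preincubated 24 h at 37 °C in 5% CO2. Serial dilutions added, then incubated 48 h. MTT for 2-4 h, formazan dissolved in DMSO, read at 550/650 nm. IC50 is the concentration giving 50% growth inhibition.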

MRC5 = test: Cytotoxicity against human MRC5 cells assessed as reduction in cell growth measured after 48 hrs by MTT assay; type: cell-based; conditions: MRC5, 48 h; outline: as §1
Homo sapiens = species: Homo sapiens; test: Selectivity index, ratio of IC50 for human MRC5 cells by MTT assay to IC50 for human recombinant aromatase expressed in baculovirus infected insect cells
[1] = Homo sapiens, T47D, 48 h, read-out: IC50

IC50 (Aromatase)	SMILES	IC50 (T47D; [1])	IC50 (MRC5)	Ratio IC50 (Homo sapiens)	IC50 (T47D; t47d)
0.16 µM	N#Cc1ccc(S(=O)(=O)NCc2cccc(CNS(=O)(=O)c3ccc(C#N)cc3)c2)cc1	69.3 µM	> 50 µg/mL	> 670	–
2.19 µM	O=S(=O)(NCc1cccc(CNS(=O)(=O)c2ccc(F)cc2)c1)c1ccc(F)cc1	–	> 50 µg/mL	> 50.5	Nd(Insoluble)
0.37 µM	O=[N+]([O-])c1ccc(S(=O)(=O)NCc2cccc(CNS(=O)(=O)c3ccc([N+](=O)[O-])cc3)c2)cc1	39.3 µM	> 50 µg/mL	> 267	–
0.06 µM	O=S(=O)(NCc1cccc(CNS(=O)(=O)c2ccc(Br)cc2)c1)c1ccc(Br)cc1	–	> 50 µg/mL	> 1450	Nd(Insoluble)
0.28 µM	CC(=O)c1ccc(S(=O)(=O)NCc2cccc(CNS(=O)(=O)c3ccc(C(C)=O)cc3)c2)cc1	> 50 µg/mL	> 50 µg/mL	> 357	–
0.43 µM	O=S(=O)(NCc1cccc(CNS(=O)(=O)c2ccc(C(F)(F)F)cc2)c1)c1ccc(C(F)(F)F)cc1	75.4 µM	74.6 µM	173	–
0.66 µM	N#Cc1ccc(S(=O)(=O)NCc2ccc(CNS(=O)(=O)c3ccc(C#N)cc3)cc2)cc1	> 50 µg/mL	92.8 µM	141	–
0.05 µM	O=S(=O)(NCc1cccc(CNS(=O)(=O)c2ccc(Cl)cc2)c1)c1ccc(Cl)cc1	37.5 µM	68.5 µM	1370	–
3.3 µM	Nc1cccc(S(=O)(=O)NCc2cccc(CNS(=O)(=O)c3cccc(N)c3)c2)c1	90.6 µM	> 50 µg/mL	> 33.9	–
11.6 µM	COc1ccc(S(=O)(=O)NCc2cccc(CNS(=O)(=O)c3ccc(OC)cc3)c2)cc1	75.3 µM	> 50 µg/mL	> 9.04	–
0.13 µM	Cc1ccc(S(=O)(=O)NCc2cccc(CNS(=O)(=O)c3ccc(C)cc3)c2)cc1	43.9 µM	> 50 µg/mL	> 865	–

Further lines, the compound ahead of its results:

SMILES	IC50 (Aromatase)	IC50 (T47D; [1])	IC50 (MRC5)	Ratio IC50 (Homo sapiens)	IC50 (T47D; t47d)
COc1cccc2c1C(=O)c1c(O)c3c(c(O)c1C2=O)C[C@@](O)(C(=O)CO)C[C@@H]3O[C@H]1C[C@H](N)[C@H](O)[C@H](C)O1 [DOXORUBICIN]	–	0.88 µM	2.19 µM	–	–
Cc1cc(C)c(C)c(S(=O)(=O)NCc2ccc(CNS(=O)(=O)c3c(C)c(C)cc(C)c3C)cc2)c1C	> 12.5 µM	> 50 µg/mL	16.3 µM	–	–
O=[N+]([O-])c1ccccc1S(=O)(=O)NCc1cccc(CNS(=O)(=O)c2ccccc2[N+](=O)[O-])c1	3.67 µM	75.4 µM	> 50 µg/mL	> 26.9	–
S=C(NCc1cccc(CNC(=S)Nc2ccc(Cl)cc2)c1)Nc1ccc(Cl)cc1	5.5 µM	–	–	–	–
O=[N+]([O-])c1cccc(S(=O)(=O)NCc2cccc(CNS(=O)(=O)c3cccc([N+](=O)[O-])c3)c2)c1	2.75 µM	> 50 µg/mL	> 50 µg/mL	> 35.9	–
O=S(=O)(NCc1cccc(CNS(=O)(=O)c2ccc3ccccc3c2)c1)c1ccc2ccccc2c1	0.21 µM	> 50 µg/mL	> 50 µg/mL	> 461	–
O=[N+]([O-])c1ccc(NC(=S)NCc2cccc(CNC(=S)Nc3ccc([N+](=O)[O-])cc3)c2)cc1	0.8 µM	–	–	–	–
O=S(=O)(Nc1cccc(NS(=O)(=O)c2ccc(Cl)cc2)c1)c1ccc(Cl)cc1	0.78 µM	87.2 µM	63.1 µM	80.9	–
COc1ccc(S(=O)(=O)Nc2cccc(NS(=O)(=O)c3ccc(OC)cc3)c2)cc1	0.53 µM	> 50 µg/mL	> 50 µg/mL	> 210	–
Cc1cc(C)c(C)c(S(=O)(=O)NCc2cccc(CNS(=O)(=O)c3c(C)c(C)cc(C)c3C)c2)c1C	3.2 µM	30.9 µM	80.9 µM	25.3	–
